Laboratory results as given in article PMC3428429 (Biochimica et biophysica acta, 2012).

Legend:
[1] = Two step assay, step one: terbium/DPA leakage from vesicles
[2] = Two step assay, step two: dithionite quenching of NBD lipids; settings: 1 μM peptide, at least 8 h
[3] = Incremental leakage assay
[4] = Serial dilution leakage assay; settings: independent of total P:L (0.05 to 0.001)
Procedure, shortened: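 Terbium-loaded LUVs (100 nm extruded; 50 mM TbCl₃, 100 mM sodium citrate, 10 mM TES pH 7.2 inside), external Tb removed by gel filtration. Outside buffer is 300 mM NaCl, 10 mM TES pH 7.2 with 50 μM DPA. Test compound runs 0.078–1.25 μM at six fixed total P:L ratios in 96-well plates. Triton X-100 wells with matched lipid give 100% leakage. Repeated with BSA to block well adsorption.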

Row | Substance | terbium leakage ([1]; P:L=0.02 (1:50), only in PG-containing vesicles, 1 μM peptide, at least 8 h) | access to the vesicle interior at equilibrium ([2]; P:L = 0.005 (1:200)) | access to NBD lipids at equilibrium ([2]; P:L=0.02 (1:50), only in PG-containing vesicles) | lowest P:L ratio with measurable pore-forming activity ([1]; 1:10000 or 10 peptides per vesicle, supplemental Figure S1) | leakage in multiple lipid additions, PEG-lipid vesicles ([3]; vesicles containing 5 mol % PEG2000-headgroup conjugated lipids, supplemental Figure S5A) | lipid exchange between vesicles along with peptide ([3]; vesicles doped with fluorescent lipids, supplemental Figure S5B) | peptide concentration at which all leakage curves reach 100% leakage [4] [nM]
1 | ALWKTMLKKLGTMALHAGKAALGAAADTISQGTQ [dermaseptin S1] | high leakage | no access to the vesicle interior at equilibrium | high access to NBD lipids | – | – | – | –
2 | Ac-UPUAUAQUVUGLUPVUUQQF-OH [alamethicin] | – | – | – | ≤ 0.0001 | near complete leakage in multiple lipid additions | no lipid exchange between vesicles | ≤ 500
